Screening results: PubChem, several laboratories
Efflux pump inh – antifungal efflux pump inhibition, Nile Red retention. S. cerevisiae Candida pump triplex. inhibition, % at 10 µM. hit rate 0.44% among 330,000. AID 485275;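 active = plate passing quality check with inhibition over a set limit, or well fluorescence over plate mean plus 4 SD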;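 also: Nile Red retained in pooled yeast measured as flow cytometry median fluorescence; higher means more Nile Red kept so more efflux inhibition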
Beta cell apopt – blocks beta cell apoptosis; INS-1E cytokine-induced death, ATP luminescence, 48 h; percent of positive-control rescue, neutral wells zero; protection from apoptosis, % (no concentration beside the values); hit rate 0.8% among 300,000;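 active = Every replicate reaches about 75%, or at least half do and their mean reaches it too, limit read from the data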;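 also: higher means more ATP so stronger rescue from cytokine killing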
CSC inhib – cancer stem cell inhibition; cancer stem cell-like cells viability, luminescence; inhibition, % at 7.5 µM; hit rate 1.1% among 300,000; in the data active = inhibition above about 75%; tested in HMLE shEcad cells
Mot1-301 SUMO – SUMOylation pathway inhibition by Mot1-301 growth rescue. growth rescue, % at 18.8 µM. S. cerevisiae Mot1-301 growth rescue, ATP luminescence, 38.5C; percent above DMSO median, 100 means doubled. hit rate 1% among 320,000. AID 2716;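 active = every valid replicate shows activation above 250% relative to neutral control wells; inactive = the rest, any valid replicate at or below 250%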
WT yeast gro inh – growth inhibition of WT yeast, mitochondrial fusion screen; mitochondrial fusion phenotypic screen, WT strain; inhibition, % at 10 µM; hit rate 2.1% among 190,000; AID 1362; in the data active = inhibition above about 58%; tested in S. cerevisiae
T cruzi inh – T. cruzi replication inhibition; T. cruzi beta-gal in NIH3T3, luminescence, 90 h; inhibition, % (test concentration not listed); hit rate 1.4% among 300,000; AID 1885;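 active = mean inhibition across valid replicates above about 55%, limit read from the data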;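 also: signal also drops with host cell toxicity which is not excluded here; higher percent means less beta-gal luminescence so fewer parasites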
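System: Mouse NIH/3T3 fibroblasts infected with β-gal-expressing T. cruzi Tulahuen C4 | Quantity: NIH/3T3 cells, 5,000 per well | Reagent: 5000 reporter trypomastigotes per well | Dosing: Compound pinned at 50 nL/well, DMSO | Schedule: 3 h host attachment, then at least 90 h co-culture | Detection: GalScreen luminescence, 60 min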
Hits are given with their value. Hits are enriched below; roughly 4.8% of the tested compounds scored in any of these assays.

Screening CCNC(=O)Nc1cc(S(=O)(=O)Nc2ccc(OC)cc2)ccc1N1CCOCC1 returned Efflux pump inh inactive, Beta cell apopt 89, CSC inhib inactive and Mot1-301 SUMO inactive.
`Cc1ccc(C)c(S(=O)(=O)Nc2cc(SCC(=O)O)c(O)c3ccccc23)c1` gave Efflux pump inh inactive, Beta cell apopt 130, CSC inhib inactive, Mot1-301 SUMO inactive and WT yeast gro inh inactive.
For Cc1cnccc1CN(C)Cc1cn(C)nc1-c1ccc(Oc2ccccc2)cc1 the results were Efflux pump inh inactive, Beta cell apopt inactive, CSC inhib inactive, Mot1-301 SUMO inactive, WT yeast gro inh inactive and T cruzi inh 70.
`O=C(c1ccccn1)N1N=C2/C(=C/c3ccccc3)CCCC2C1c1ccccc1` (configuration not stated) gave Efflux pump inh inactive, Beta cell apopt inactive, CSC inhib inactive, Mot1-301 SUMO 400, WT yeast gro inh inactive and T cruzi inh inactive.
O=C1/C(=C\c2cccnc2)CCc2ccccc21 was read as Efflux pump inh inactive, Beta cell apopt inactive, CSC inhib inactive, Mot1-301 SUMO inactive, WT yeast gro inh inactive and T cruzi inh inactive.
Screening CN(C)CCCN(CCCN(C)C)C(=S)Nc1ccc(S(=O)(=O)N2CCOCC2)cc1 returned Efflux pump inh inactive, Beta cell apopt inactive, CSC inhib inactive, Mot1-301 SUMO inactive and T cruzi inh inactive.
`Cc1ccccc1C(=O)NC1CCN(CC(=O)Nc2ccc3c(c2)OCO3)CC1` gave Efflux pump inh inactive, Beta cell apopt inactive, CSC inhib inactive, Mot1-301 SUMO inactive, WT yeast gro inh inactive and T cruzi inh inactive.
`Cc1cccc(NC(=S)NC2CCCCC2)n1` gave Efflux pump inh inactive, Beta cell apopt inactive, CSC inhib inactive, Mot1-301 SUMO inactive, WT yeast gro inh 68 and T cruzi inh inactive.
O=C(Nc1ccccc1)N1CCC(c2ccccc2)C1 (configuration not stated) was read as Efflux pump inh inactive, Beta cell apopt inactive, CSC inhib inactive, Mot1-301 SUMO inactive, WT yeast gro inh inactive and T cruzi inh inactive.
`CC(C)(C)NC(=O)C(c1cccs1)N(Cc1ccc(F)cc1)C(=O)c1csnn1` (configuration not stated) gave Efflux pump inh inactive, CSC inhib inactive, Mot1-301 SUMO inactive, WT yeast gro inh inactive and T cruzi inh inactive.
COc1ccc(/C=N/NC(=O)c2cccnc2)cc1CN1CCOCC1 was read as Efflux pump inh inactive, Beta cell apopt inactive, CSC inhib inactive, Mot1-301 SUMO inactive and T cruzi inh inactive.
`Cc1ccc([C@@H]2[C@@H]3C(=O)N(c4ccccc4)C(=O)[C@@H]3[C@]3(C)C(=O)N(Cc4ccc(-c5ccccc5)cc4)CC(=O)N23)o1` gave Efflux pump inh inactive, Beta cell apopt inactive, CSC inhib inactive, Mot1-301 SUMO inactive and T cruzi inh inactive.
`Cc1c(C)n(Cc2ccc(F)cc2)c2ccc(C(=O)NCCN3CCOCC3)cc12` gave Efflux pump inh inactive, Beta cell apopt inactive, CSC inhib inactive, Mot1-301 SUMO inactive and T cruzi inh inactive.
Screening CC(C)(C)NC(=O)Cn1nnc(-c2ccc(Cl)cc2)n1 returned Efflux pump inh inactive, CSC inhib inactive, Mot1-301 SUMO inactive, WT yeast gro inh inactive and T cruzi inh inactive.
Screening CCn1nnc2cc(C(=O)NCCc3ccccc3F)ccc21 returned Efflux pump inh inactive, Beta cell apopt inactive, CSC inhib inactive, Mot1-301 SUMO inactive and T cruzi inh inactive.
`Cc1ccc(-n2nc(C)c(=O)c(-c3ccccc3)c2NC(=O)c2cccs2)cc1` gave Efflux pump inh inactive, Beta cell apopt inactive, CSC inhib inactive, Mot1-301 SUMO inactive and T cruzi inh inactive.
Cc1ccc(-n2c(SCC(N)=O)nnc2-c2ccc(S(=O)(=O)N3CCCCC3)cc2)c(C)c1 was read as Efflux pump inh inactive, Beta cell apopt inactive, CSC inhib inactive, Mot1-301 SUMO inactive, WT yeast gro inh inactive and T cruzi inh inactive.
Screening CC(C)Oc1ccc(C(=O)NC2(C(F)(F)F)NC(=O)N(CCCc3ccccc3)C2=O)cc1 (configuration not stated) returned Efflux pump inh inactive, Beta cell apopt inactive, CSC inhib inactive, Mot1-301 SUMO inactive, WT yeast gro inh 65 and T cruzi inh inactive.
For Cn1c(-c2sccc2OCc2ccc(Cl)cc2Cl)n[nH]c1=S the results were Efflux pump inh inactive, Beta cell apopt inactive, CSC inhib inactive, Mot1-301 SUMO inactive, WT yeast gro inh 64 and T cruzi inh inactive.
